Where two headings read alike, the source gives them in different places. Blank lines part the entries; values can stand above or below the compound they belong to.
Tests used:
[1] = tested on: MV-4-11B; test: alamarBlue cell proliferation assay; type: cell-based, human; settings: MV-4-11B cells
Procedure, shortened: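 Cell lines from ATCC or DSMZ were cultured per supplier's instructions and STR-authenticated. MV-4-11B is a clone of MV-4-11 carrying heterozygous TP53 c.742C>T (p.R248W). Cells were exposed to test compound in 96-well format, and viability was read after incubation with alamarBlue.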

[2] = tested on: p-Ser2 POL-II in MV-4-11B cells; test: p-Ser2 POL-II custom MSD assay; type: cell-based; settings: 5 µM LDC000067, 2 h
Procedure, shortened: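 MV-4-11B cells were treated for 2 h with single agents or their combination. Phospho-Ser2 RNA Pol II was quantified with a custom Meso Scale Discovery multi-array assay.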

[3] = tested on: THP-1 AML cells; test: disseminated AML xenograft efficacy study; type: in vivo, CIEA-NOG mice; settings: decitabine twice per week, 0.5 mg/kg i.p.

Compound: Cc1sc2c(c1C)C(c1ccc(Cl)cc1)=N[C@@H](CC(=O)OC(C)(C)C)c1nnc(C)n1-2 [JQ1, reference compound]
EC50 ([1]; read-out: anti-proliferative EC50, biologically equivalent concentrations): 200 nM

EC50 [1]: 5000 nM
Compound: COc1ccccc1-c1cc(Nc2cccc(CS(N)(=O)=O)c2)ncn1 [LDC000067, reference compound]
p-Ser2 POL-II levels [2]: ~ 64 % of control

Compound: Nc1ncn([C@H]2C[C@H](O)[C@@H](CO)O2)c(=O)n1 [decitabine, reference compound]
survival prolongation [3]: 26 days
